Reference: article PMC7313255 (Biology of Reproduction, 2020)
Values joined by “and” are separate entries in the source; they are usually repeats but may differ in a detail not shown here. Equal values may be shown once. Where a name gives a salt, the structure may show the parent alone. Read-outs that look alike come from different tables or passages of the source. Blank lines part the entries; values can stand above or below the compound they belong to. Positions of bridges follow the written chain, without caps; N, C: chain ends. Non-standard residues stand in square brackets, D forms with d. Residues, ends and D or L forms follow the SMILES beside them. Orn = NCCC[C@H](N)C(=O)O; Mpa = O=C(O)CCS

Tests used:
[1] = sheep, epitheliochoral placenta; cited from earlier work
[2] = cited from earlier work
[3] = target: cloned human V1AR; conditions: read-out: Ki (affinity), cloned human V1AR; two literature values; cited from earlier work
[4] = format: in vitro ADME, human
Procedure, shortened: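 Term placentas (39–41 weeks, no chorioamnionitis) perfused ex vivo as double-sided open cotyledon at 36.5 °C; fetal flow 2 mL/min, maternal 10 mL/min. Test compound 1.2 µM (1 µg/mL) in perfusate with antipyrine 531 µM co-infused. Fetal venous samples at 1–120 min; Evans blue integrity check. LC-MS/MS for test compound, spectrophotometry for antipyrine; trapezoidal AUC ratio; mean ± SD.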

[5] = quantitative whole-body autoradiography; format: in vivo; conditions: rat; all sampling times; limit of quantitation 40 pmoles/g; unpublished data
[6] = Placental transfer in cynomolgus monkeys; format: in vivo, cynomolgus monkeys (Macaca fascicularis); conditions: cynomolgus monkey
Procedure, shortened: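 Three pregnant monkeys, gestation day 150 ± 1. Test compound infused intravenously (saphenous vein) over 2 h to 300 µg/kg in 5 mL/kg, from a 10 mg/mL stock in 0.04 M acetate pH 4.3 diluted in saline. Maternal brachial plasma taken pre-dose, 1 and 2 h. Umbilical venous plasma and amniotic fluid taken at C-section under ketamine/xylazine. Plasma measured by RIA, amniotic fluid by LC-MS/MS; paired t-test.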

[7] = cited from earlier work; remark: listed apart in the source
[8] = Placental transfer in rabbits; format: in vivo, New Zealand white rabbits; conditions: rabbit
Procedure, shortened: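 Pregnant rabbits (5–6 months, 3.0–4.4 kg) given the radiolabelled test compound by ear-vein bolus daily on gestation days 24–30: mean 3.01 mg/kg, 522 kBq/kg, in 0.9% saline. Three dams per time point killed by barbiturate at 10 min, 1, 3 and 10 h after dosing. Maternal ear-artery blood taken; from one fetus per sex, cardiac blood and tissues taken. Liquid scintillation counting; levels expressed as % of maternal peak.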

[9] = tested on: vasopressin-induced contractions of isolated term-pregnant human myometrium; conditions: cited from earlier work
[10] = up to 2.5 mg barusiban/kg body weight/day from day 85 of gestation until delivery; cited from earlier work
[11] = tested on: oxytocin-induced uterine contractions; conditions: cited from earlier work
[12] = quantitative whole-body autoradiography; format: in vivo; conditions: marmoset; normally below the limit of quantification; unpublished data

SMILES: CCOc1ccc(C[C@H]2NC(=O)CCSSC[C@@H](C(=O)N3CCC[C@H]3C(=O)N[C@@H](CCCN)C(=O)NCC(N)=O)NC(=O)[C@H](CC(N)=O)NC(=O)[C@H]([C@@H](C)O)NC(=O)[C@H]([C@@H](C)CC)NC2=O)cc1 [atosiban] ([Mpa][dY](Et)ITNCP[Orn]G-NH2; disulfide 1-6 (inferred); C-terminus assumed)
placental transfer [1]: could not be detected | placental transfer ([2]; in vivo, pregnant women at term): 12% | Ki [3]: 3.5 nM and 4.7 nM

transfer of antipyrine relative to barusiban ([4]; human placental single cotyledon, comparator): approximately three times greater
SMILES: Cc1cc(=O)n(-c2ccccc2)n1C [antipyrine, reference compound]

SMILES: O=S(=O)([O-])[O-].[Mg+2] [MgSO4]
placental transfer ([2]; in humans): up to 100%

barusiban in the fetuses (QWBA) [5]: < 40 pmol/g | increase of maternal plasma barusiban from 1 h to 2 h ([6]; individual values of two animals): 40.4% and 54.6% | mean amniotic barusiban at C-section as % of the maternal plasma after 2 h ([6]; iv infusion 2 h to 300 μg/kg, n = 3): 1.9% | decrease of maternal plasma barusiban from 1 h to 2 h ([6]; third animal): 5.0% | AUC ratio of barusiban to antipyrine ([4]; ex vivo perfused human cotyledon, mean of ratios ± SD, n = 13, SD): 36 ± 11% | barusiban level in other fetal tissues as % of the maternal blood ([8]; 10 min post-dose, or less than LLOQ): < 1% | barusiban in most fetal tissue samples as % of the maternal peak blood level ([8]; 1 h post-dose, or less than LLOQ): less than 1% | fetal blood barusiban as % of that after 10 min ([8]; 1 h post-dose): 79.3% | fetal blood barusiban as % of the peak maternal level ([8]; 1 h post-dose): 4.2% | fetal plasma barusiban as % of the peak maternal level ([8]; 1 h post-dose): 5.0% | maternal blood barusiban as % of the maximum level ([8]; 1 h post-dose): 32.8% | maternal plasma barusiban as % of the maximum level ([8]; 1 h post-dose): 35.2% | maternal blood barusiban as % of its maximum level ([8]; 3 h post-dose): 6.1% | maternal plasma barusiban as % of its maximum level ([8]; 3 h post-dose): 7.9% | fetal adrenal barusiban as % of the maximal maternal blood level ([8]; 10 h post-dose, one adrenal): 12.0% | barusiban in all other fetal tissues as % of peak maternal blood level ([8]; 10 h post-dose, or less than LLOQ): less than 1% | amniotic fluid barusiban as % of the maximal maternal blood level ([8]; 10 h post-dose): 5.7% | fetal blood barusiban as % of initial maternal level ([8]; 10 h post-dose): less than 2% | fetal plasma barusiban as % of initial maternal level ([8]; 10 h post-dose): less than 3% | maternal blood barusiban as % of the first determination ([8]; 10 h post-dose): less than 1% | maternal plasma barusiban as % of the first determination ([8]; 10 h post-dose): less than 2% | radioactivity in fetal brain (QWBA) [12]: < 12 pmoles/g tissue
SMILES: CC[C@@H](C)[C@@H]1NC(=O)[C@H]([C@@H](C)CC)NC(=O)[C@@H](Cc2c[nH]c3ccccc23)NC(=O)CCSCC[C@@H](C(=O)N(C)[C@H](CO)CCCN)NC(=O)[C@H](CC(N)=O)NC1=O [barusiban]
effect over the placebo group (women who did not deliver within 48 h) ([7]; Phase II clinical trial): did not demonstrate a statistically significant effect | fetal and neonatal adverse events with maternal barusiban ([7]; clinical study, did not differ from placebo): very low level of fetal and neonatal adverse events | effect on vasopressin-induced contractions [9]: practically no effect | effects in the mother or offspring [10]: no barusiban-related effects | reduction of induced uterine contractions compared with fenoterol ([11]; cynomolgus monkey): more effective than fenoterol | reduction of oxytocin-induced uterine contractions compared with atosiban ([11]; pregnant cynomolgus monkey, action also longer lasting): more potent

SMILES: CC(NCCc1ccc(O)cc1)C(O)c1ccc(O)cc1 (centres unmarked) [ritodrine hydrochloride]
placental transfer ([2]; in humans, long-term treatment): 70% | placental transfer ([2]; in humans, short-term treatment): 26%
